This passage reports inhibition results from ChEMBL document CHEMBL2424622, “Development of amino-pyrimidine inhibitors of c-Jun N-terminal kinase (JNK): kinase profiling guided optimization of a 1,2,3-benzotriazole lead” (Bioorg Med Chem Lett, 2013).

For one assay, the species on record is Homo sapiens. The assay is described as follows: Competitive binding affinity to EGFR E746 to A750 deletion mutant (unknown origin) at 10 uM in presence of ATP relative to control. The procedure, abridged:
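Screened at 10 µM in an in vitro ATP-site competition binding assay across a diverse panel of 128 kinases, with this kinase as one panel member. Readout is binding relative to control.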

Assay [1] concerns the target Serine/threonine-protein kinase MRCK alpha (Homo sapiens) (UniProt Q5VT25). The assay is described as follows: Competitive binding affinity to MRCKA (unknown origin) at 10 uM in presence of ATP relative to control. The method, boiled down:
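In vitro ATP-site competition binding assay across a diverse panel of 128 kinases, with compound tested at a single concentration. Kinase selectivity scores (S15) were calculated from the panel profiles.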

Assay [2] concerns the target Ribosomal protein S6 kinase alpha-6 (Homo sapiens) (UniProt Q9UK32). As to the kind of experiment: Competitive binding affinity to RPS6KA6 kinase domain 1 (unknown origin) at 10 uM in presence of ATP relative to control.
Assay [3] concerns the target RAC-gamma serine/threonine-protein kinase (Homo sapiens) (UniProt Q9Y243). The assay is described as follows: Competitive binding affinity to AKT3 (unknown origin) at 10 uM in presence of ATP relative to control.
The target of assay [4] is RAC-beta serine/threonine-protein kinase (Homo sapiens) (UniProt P31751). As to the kind of experiment: Competitive binding affinity to AKT2 (unknown origin) at 10 uM in presence of ATP relative to control.
Assay [5] addresses T1, Ankyrin repeat and protein kinase domain-containing protein 1 (Homo sapiens) (UniProt Q8NFD2).
T1 sequence (whole entry): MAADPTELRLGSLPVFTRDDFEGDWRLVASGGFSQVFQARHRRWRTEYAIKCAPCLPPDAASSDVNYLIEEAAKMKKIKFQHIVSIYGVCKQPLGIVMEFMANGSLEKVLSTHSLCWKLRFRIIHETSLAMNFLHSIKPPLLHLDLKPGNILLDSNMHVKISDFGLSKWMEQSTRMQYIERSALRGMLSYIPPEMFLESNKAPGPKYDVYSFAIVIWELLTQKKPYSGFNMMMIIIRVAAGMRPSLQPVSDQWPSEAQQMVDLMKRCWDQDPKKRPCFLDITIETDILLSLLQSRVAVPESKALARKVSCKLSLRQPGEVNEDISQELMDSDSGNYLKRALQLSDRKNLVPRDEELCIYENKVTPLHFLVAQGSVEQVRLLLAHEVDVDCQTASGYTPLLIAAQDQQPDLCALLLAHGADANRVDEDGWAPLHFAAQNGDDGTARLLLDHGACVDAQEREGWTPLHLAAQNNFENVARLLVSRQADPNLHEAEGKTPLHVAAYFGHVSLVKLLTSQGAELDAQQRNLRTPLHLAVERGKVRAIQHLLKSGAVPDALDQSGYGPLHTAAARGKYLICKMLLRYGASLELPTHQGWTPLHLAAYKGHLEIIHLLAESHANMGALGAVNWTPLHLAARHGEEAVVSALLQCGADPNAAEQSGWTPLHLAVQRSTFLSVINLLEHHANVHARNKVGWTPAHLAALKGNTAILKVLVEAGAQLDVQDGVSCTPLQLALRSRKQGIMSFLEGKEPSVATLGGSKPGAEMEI
The assay is described as follows: Competitive binding affinity to ANKK1 (unknown origin) at 10 uM in presence of ATP relative to control.

Assay [6] deals with Hepatocyte growth factor receptor (Homo sapiens) (UniProt P08581). The assay is described as follows: Competitive binding affinity to MET (unknown origin) at 10 uM in presence of ATP relative to control.
Assay [7] addresses T2, Inhibitor of nuclear factor kappa-B kinase subunit epsilon (Homo sapiens) (UniProt Q14164).
T2 sequence (whole entry): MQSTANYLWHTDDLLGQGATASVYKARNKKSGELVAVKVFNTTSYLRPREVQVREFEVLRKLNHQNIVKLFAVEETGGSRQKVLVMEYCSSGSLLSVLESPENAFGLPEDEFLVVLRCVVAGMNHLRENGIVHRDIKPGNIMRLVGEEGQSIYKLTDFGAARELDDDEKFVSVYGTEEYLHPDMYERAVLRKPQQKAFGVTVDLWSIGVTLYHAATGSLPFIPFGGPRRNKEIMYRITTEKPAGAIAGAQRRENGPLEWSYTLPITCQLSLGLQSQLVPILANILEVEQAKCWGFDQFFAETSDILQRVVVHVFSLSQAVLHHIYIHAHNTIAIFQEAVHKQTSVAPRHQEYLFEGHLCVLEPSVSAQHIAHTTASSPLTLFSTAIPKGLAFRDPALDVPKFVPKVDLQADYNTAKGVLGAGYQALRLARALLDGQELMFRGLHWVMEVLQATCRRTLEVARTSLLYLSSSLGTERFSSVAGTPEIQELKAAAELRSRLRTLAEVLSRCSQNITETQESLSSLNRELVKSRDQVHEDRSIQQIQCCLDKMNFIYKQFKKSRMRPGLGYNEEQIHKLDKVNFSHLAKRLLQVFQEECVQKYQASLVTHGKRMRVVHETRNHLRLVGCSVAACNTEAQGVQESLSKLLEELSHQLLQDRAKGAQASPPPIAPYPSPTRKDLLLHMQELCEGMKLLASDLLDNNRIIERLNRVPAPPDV
The assay is described as follows: Competitive binding affinity to IKKepsilon (unknown origin) at 10 uM in presence of ATP relative to control.

Sequence of Hepatocyte growth factor receptor (Homo sapiens) (P08581 whole entry): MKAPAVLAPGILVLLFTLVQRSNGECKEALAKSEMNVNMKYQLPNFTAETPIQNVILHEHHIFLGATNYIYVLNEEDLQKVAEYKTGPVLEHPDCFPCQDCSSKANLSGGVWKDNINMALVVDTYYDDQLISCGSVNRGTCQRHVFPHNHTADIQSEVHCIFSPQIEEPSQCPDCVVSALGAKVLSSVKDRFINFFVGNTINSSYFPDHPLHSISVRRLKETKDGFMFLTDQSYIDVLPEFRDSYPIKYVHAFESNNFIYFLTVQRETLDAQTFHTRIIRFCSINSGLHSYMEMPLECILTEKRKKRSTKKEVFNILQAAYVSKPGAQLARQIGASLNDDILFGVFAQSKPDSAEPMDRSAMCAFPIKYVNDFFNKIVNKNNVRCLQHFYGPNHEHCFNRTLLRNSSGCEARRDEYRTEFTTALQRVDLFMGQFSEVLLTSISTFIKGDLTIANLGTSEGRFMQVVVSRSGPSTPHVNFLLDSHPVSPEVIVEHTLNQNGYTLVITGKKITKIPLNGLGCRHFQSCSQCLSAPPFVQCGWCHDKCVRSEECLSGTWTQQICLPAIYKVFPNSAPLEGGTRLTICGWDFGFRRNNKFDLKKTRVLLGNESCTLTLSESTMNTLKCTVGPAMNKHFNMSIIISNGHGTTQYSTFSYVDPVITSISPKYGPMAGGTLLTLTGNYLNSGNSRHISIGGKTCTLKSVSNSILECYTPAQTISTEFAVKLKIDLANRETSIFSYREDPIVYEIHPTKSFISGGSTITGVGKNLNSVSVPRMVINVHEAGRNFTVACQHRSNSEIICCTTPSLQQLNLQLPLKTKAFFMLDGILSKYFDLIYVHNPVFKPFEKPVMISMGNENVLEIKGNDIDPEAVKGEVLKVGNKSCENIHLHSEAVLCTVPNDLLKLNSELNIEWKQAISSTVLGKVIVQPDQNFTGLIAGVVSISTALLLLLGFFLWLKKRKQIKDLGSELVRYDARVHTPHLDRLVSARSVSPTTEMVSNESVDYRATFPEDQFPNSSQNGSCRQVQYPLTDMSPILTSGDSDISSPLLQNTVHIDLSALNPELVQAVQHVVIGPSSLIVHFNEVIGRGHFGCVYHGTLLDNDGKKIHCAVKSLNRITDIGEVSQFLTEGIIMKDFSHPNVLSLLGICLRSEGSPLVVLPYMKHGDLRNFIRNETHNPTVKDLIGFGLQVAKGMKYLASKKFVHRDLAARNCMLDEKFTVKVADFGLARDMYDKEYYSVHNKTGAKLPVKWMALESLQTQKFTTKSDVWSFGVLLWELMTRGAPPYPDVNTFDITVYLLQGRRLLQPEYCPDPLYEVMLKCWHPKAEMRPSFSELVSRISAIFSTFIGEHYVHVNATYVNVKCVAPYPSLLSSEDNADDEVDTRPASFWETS
Sequence of Serine/threonine-protein kinase MRCK alpha (Homo sapiens) (Q5VT25 whole entry): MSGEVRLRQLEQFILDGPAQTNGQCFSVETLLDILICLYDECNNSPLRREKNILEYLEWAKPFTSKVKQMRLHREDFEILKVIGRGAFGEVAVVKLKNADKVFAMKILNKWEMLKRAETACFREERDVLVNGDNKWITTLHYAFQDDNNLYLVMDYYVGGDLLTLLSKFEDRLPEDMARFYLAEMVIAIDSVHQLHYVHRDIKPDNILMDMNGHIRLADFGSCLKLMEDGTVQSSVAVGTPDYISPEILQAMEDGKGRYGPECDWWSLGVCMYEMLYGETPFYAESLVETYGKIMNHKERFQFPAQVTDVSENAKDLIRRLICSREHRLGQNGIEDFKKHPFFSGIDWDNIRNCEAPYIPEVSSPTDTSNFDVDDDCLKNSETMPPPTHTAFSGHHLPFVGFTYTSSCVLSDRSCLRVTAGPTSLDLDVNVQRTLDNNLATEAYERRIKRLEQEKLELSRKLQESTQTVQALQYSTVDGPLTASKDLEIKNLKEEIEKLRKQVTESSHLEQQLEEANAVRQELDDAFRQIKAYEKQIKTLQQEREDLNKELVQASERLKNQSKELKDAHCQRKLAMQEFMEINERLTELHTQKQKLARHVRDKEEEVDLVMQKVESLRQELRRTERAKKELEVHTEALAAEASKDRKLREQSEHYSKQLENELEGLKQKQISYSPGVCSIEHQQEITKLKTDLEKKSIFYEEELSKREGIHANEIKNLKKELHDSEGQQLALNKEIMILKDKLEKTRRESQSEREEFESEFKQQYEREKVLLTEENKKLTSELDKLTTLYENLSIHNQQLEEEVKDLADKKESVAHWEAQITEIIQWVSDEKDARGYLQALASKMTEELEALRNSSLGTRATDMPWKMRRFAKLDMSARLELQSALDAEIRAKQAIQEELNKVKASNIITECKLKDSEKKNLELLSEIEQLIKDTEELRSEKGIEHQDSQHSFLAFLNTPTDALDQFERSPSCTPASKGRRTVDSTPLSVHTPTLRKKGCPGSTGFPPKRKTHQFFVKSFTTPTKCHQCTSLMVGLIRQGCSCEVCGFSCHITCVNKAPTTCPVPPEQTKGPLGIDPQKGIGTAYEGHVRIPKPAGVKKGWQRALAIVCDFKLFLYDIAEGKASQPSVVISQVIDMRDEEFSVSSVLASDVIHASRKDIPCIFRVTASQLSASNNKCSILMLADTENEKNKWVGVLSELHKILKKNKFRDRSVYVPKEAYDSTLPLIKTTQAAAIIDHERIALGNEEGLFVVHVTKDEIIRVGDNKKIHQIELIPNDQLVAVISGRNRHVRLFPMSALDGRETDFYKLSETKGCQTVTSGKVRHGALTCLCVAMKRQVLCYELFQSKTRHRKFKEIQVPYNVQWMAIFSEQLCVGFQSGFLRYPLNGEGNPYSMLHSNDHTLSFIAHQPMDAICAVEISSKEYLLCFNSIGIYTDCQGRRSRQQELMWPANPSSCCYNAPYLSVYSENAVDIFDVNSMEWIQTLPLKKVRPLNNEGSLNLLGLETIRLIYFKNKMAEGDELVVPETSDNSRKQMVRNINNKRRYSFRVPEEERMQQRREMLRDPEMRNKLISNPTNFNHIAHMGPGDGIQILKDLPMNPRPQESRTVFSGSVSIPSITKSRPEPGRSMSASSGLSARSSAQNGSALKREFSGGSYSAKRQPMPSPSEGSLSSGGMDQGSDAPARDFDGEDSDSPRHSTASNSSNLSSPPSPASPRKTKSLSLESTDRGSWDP
Sequence of RAC-gamma serine/threonine-protein kinase (Homo sapiens) (Q9Y243 whole entry): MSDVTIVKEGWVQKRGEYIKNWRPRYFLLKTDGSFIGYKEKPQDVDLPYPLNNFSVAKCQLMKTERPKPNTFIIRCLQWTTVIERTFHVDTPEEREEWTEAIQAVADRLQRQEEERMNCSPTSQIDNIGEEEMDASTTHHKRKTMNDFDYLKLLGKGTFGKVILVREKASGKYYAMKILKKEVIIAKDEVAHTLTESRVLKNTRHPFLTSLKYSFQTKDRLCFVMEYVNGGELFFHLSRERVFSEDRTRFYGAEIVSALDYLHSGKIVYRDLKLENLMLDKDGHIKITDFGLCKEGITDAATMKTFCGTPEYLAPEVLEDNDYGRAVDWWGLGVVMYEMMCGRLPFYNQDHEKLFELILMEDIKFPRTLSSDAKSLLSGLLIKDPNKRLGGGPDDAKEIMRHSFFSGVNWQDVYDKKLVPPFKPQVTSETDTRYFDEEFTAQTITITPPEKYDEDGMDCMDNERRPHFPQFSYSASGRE
Sequence of RAC-beta serine/threonine-protein kinase (Homo sapiens) (P31751 whole entry, the tested form may be a part): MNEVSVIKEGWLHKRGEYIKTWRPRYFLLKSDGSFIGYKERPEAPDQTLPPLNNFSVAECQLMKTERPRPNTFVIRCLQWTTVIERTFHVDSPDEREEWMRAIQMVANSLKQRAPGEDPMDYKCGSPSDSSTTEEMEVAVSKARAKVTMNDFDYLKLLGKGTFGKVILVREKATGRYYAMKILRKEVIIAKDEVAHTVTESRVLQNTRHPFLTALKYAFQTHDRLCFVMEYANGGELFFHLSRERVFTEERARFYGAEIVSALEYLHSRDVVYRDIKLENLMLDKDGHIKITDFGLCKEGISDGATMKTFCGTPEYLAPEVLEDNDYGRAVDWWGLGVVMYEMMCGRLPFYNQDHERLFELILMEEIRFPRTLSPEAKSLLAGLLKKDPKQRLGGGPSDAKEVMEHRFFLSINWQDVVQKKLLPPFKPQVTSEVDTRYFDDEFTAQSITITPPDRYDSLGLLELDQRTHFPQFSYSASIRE
Sequence of Ribosomal protein S6 kinase alpha-6 (Homo sapiens) (Q9UK32 whole entry, the tested form may be a part): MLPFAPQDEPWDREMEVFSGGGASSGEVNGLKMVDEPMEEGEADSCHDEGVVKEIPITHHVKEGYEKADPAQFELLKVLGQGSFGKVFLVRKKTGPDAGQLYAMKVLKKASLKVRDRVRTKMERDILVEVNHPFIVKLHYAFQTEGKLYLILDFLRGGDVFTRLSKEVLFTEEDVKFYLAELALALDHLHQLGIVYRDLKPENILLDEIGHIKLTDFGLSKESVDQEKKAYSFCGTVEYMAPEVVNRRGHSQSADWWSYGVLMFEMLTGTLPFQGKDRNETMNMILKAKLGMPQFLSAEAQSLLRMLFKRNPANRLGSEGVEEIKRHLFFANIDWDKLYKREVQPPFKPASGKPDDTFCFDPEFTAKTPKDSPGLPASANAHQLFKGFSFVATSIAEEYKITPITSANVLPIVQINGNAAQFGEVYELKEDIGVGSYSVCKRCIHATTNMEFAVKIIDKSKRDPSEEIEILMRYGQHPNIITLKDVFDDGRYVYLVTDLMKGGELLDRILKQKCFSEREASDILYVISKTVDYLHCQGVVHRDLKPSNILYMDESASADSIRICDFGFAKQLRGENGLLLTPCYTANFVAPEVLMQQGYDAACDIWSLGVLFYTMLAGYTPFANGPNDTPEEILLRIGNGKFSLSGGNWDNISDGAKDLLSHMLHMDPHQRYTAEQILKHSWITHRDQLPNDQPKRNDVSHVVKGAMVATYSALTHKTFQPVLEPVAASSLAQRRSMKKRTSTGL

One may read the inhibition as the share of the control response that was lost under treatment. In the case of `O[C@H]1CC[C@H](Nc2nccc(-n3ccc4ccccc43)n2)CC1`, the inhibition (in the assay listed under Homo sapiens; in assay [1]; in assay [2]; in assay [3]; in assay [4]; in assay [5]) was under 50% in each case. Moreover, the inhibition in assay [6] was 93%; in assay [7] it was under 50%.

In the case of `O[C@H]1CC[C@H](Nc2nccc(-n3nnc4ccccc43)n2)CC1`, the inhibition in the assay listed under Homo sapiens was under 50%; in assay [1], under 50%; in assay [2], under 50%; in assay [3], under 50%; in assay [4] it was under 50%; in assay [5], 69%. Moreover, the inhibition in assay [6] was 97%; in assay [7], under 50%.

`O[C@H]1CC[C@H](Nc2nccc(-n3ncc4ccccc43)n2)CC1`: the inhibition was 99% in the assay listed under Homo sapiens; under 50% in assay [1]; under 50% in assay [2]; under 50% in assay [3]; under 50% in assay [4]; under 50% in assay [5]. Further, the inhibition is 96% in assay [6] and under 50% in assay [7].

For `O[C@H]1CC[C@H](Nc2nccc(-c3n[nH]c4ccccc34)n2)CC1`, the inhibition in the assay filed under Homo sapiens was under 50%; in assay [1], under 50%; in assay [2], 79%; in assay [3], under 50%; in assay [4], under 50%; in assay [6], 98%.
